# Measured values published in paper PMC3557599 (Toxicology and applied pharmacology, 2012).
# Like-named read-outs stand apart in the source and are kept apart here.
# What was measured:
# [1] = Reaction with GSH in the presence of filtered rat liver cytosol; type: in vitro ADME; settings: for Half-life +GSH + Cytosol: 0.459 mM compound, 1.53 mM GSH, filtered rat liver cytosol 2 mg/mL, 37°C; for reduction of half-life in the presence of liver cytosol: +GSH + cytosol vs +GSH alone
# In short: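 Rat liver cytosol came from male Sprague-Dawley rats (180–225 g). It was filtered three times through centrifugal filters with pH 7.4 phosphate buffer to strip GSH and small molecules, and protein was measured by Lowry. Test compound (0.459 mM), GSH (1.53 mM) and cytosol (2 mg/mL) were incubated at 37°C. Aliquots were taken every 2.5 or 5 min, TFA-acidified, and run on C18 HPLC with UV detection. Diastereomer half-lives came from first-order kinetics.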
# rats = settings: 230 µmol/kg b.w. ref Lash et al., 1994; cited from earlier work
# male Sprague-Dawley rats = type: in vivo, rat; settings: 230 µmol/kg b.w. i.p.; for BUN levels compared to control (saline-treated) rats / AST and ALT levels: 24 h after dosing; for AST and ALT levels: vs saline-treated rats; for Urine protein/creatinine ratio: vs saline; for urine volume: saline-treated rats 0.20 ± 0.04 dL; for nephrotoxicity based on the biochemical endpoints assayed: equimolar comparison
# kidneys of male rats = assay: Kidney histopathology, grading of tubular necrosis in inner and outer zone; type: in vivo, rat; settings: 230 µmol/kg b.w. i.p., 24 h post treatment
# [2] = Reactivity toward GSH in phosphate buffer pH 7.4 at 37°C; type: physicochemical
# In short: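 Test compound (0.459 mM) and GSH (1.53 mM) were incubated in 0.1 M KH2PO4/0.1 M KCl/5 mM Na2EDTA, pH 7.4, in a shaking bath at 37°C. Aliquots were taken every 5–10 min for up to 60 min and TFA-acidified. Analysis was C18 HPLC with an acetonitrile/0.1% TFA gradient, reading UV 220 nm for sulfoxide loss and 260 nm for products. Diastereomer half-lives came from first-order kinetics. Conjugates (3 mM compound, 10 mM GSH, 1 h) were isolated and identified by positive-ESI LC/MS-TOF.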
# [3] = ref Commandeur et al., 1991; cited from earlier work
# [4] = tested on: isolated rat renal proximal tubule cells; settings: cited from earlier work
Compound,Half-life +GSH + Cytosol [1],reduction of half-life in the presence of liver cytosol [1],BUN levels compared to control (saline-treated) rats (male Sprague-Dawley rats),kidney region primarily affected by lesions (kidneys of male rats),reaction with GSH (formation of glutathione conjugates) [2],also measured
"CC(=O)N[C@@H](C[S+]([O-])C(Cl)=CCl)C(=O)O (single isomer, unassigned) [NA-DCVCS I, N-acetyl-S-(1,2-dichlorovinyl)-L-cysteine sulfoxide]",5.4 min,2 fold,,,,
"CC(=O)N[C@@H](C[S+]([O-])C(Cl)=CCl)C(=O)O (single isomer, unassigned) [NA-DCVCS II, N-acetyl-S-(1,2-dichlorovinyl)-L-cysteine sulfoxide]",2.3 min,10 fold,,,,
"N[C@@H](CSC(Cl)=CCl)C(=O)O [DCVC, S-(1,2-dichlorovinyl)-L-cysteine]",,,,,,"kidney histopathology (rats): scattered, patchy foci of tubular necrosis"
"CC(=O)N[C@@H](CSC(Cl)=CCl)C(=O)O [NA-DCVC, N-Acetyl-S-(1,2-dichlorovinyl)-L-cysteine]",,,approximately 3 fold,cortico-medullary proximal tubules (S2–S3 segments),not reactive with GSH,"Urinary excretion of glucose over 24 h compared to saline-treated rats (male Sprague-Dawley rats): 113 fold; AST and ALT levels (male Sprague-Dawley rats): not different from saline-treated rats; Urine protein/creatinine ratio (male Sprague-Dawley rats; 24 h urine): elevated; urine volume (male Sprague-Dawley rats; 24 h urine): 0.32 ± 0.11 dL; nephrotoxicity based on the biochemical endpoints assayed (male Sprague-Dawley rats): less nephrotoxic than DCVCS; mutagenicity in the Ames test [3]: strong mutagen; cytotoxicity ([4]; isolated rat proximal tubule cells ref Commandeur et al., 1991): less cytotoxic then DCVC"
"CC(=O)N[C@@H](C[S+]([O-])C(Cl)=CCl)C(=O)O (stereo partly drawn) [NA-DCVCS, N-acetyl-S-(1,2-dichlorovinyl)-L-cysteine sulfoxide]",,,approximately 3 fold,cortico-medullary proximal tubules (S2–S3 segments),the corresponding glutathione conjugates were detected,"Urinary excretion of glucose over 24 h compared to saline-treated rats (male Sprague-Dawley rats): 89 fold; AST and ALT levels (male Sprague-Dawley rats): not different from saline-treated rats; Urine protein/creatinine ratio (male Sprague-Dawley rats; 24 h urine): elevated; nephrotoxicity based on the biochemical endpoints assayed (male Sprague-Dawley rats): less nephrotoxic than DCVCS; cytotoxicity ([4]; isolated rat renal proximal tubule cells ref Werner et al., 1996): more cytotoxic than NA-DCVC"
"S-(1,2-dichlorovinyl)-L-cysteine sulfoxide [DCVCS I, reference compound]",1.4 min,10 fold,,,,
"S-(1,2-dichlorovinyl)-L-cysteine sulfoxide [DCVCS II, reference compound]",3.1 min,2 fold,,,,
"S-(1,2-dichlorovinyl)-L-cysteine sulfoxide [DCVCS, reference compound]",,,7 fold,outer cortical proximal tubules (S1–S2 segments),the corresponding glutathione conjugates were detected,"anuric rats (male Sprague-Dawley rats; 24 h): two out of the four; Glucose excretion (male Sprague-Dawley rats; 24 h urine, rats anuric or producing little urine): not different than saline-treated rats; urine volume (male Sprague-Dawley rats; 24 h urine): 0.05 ± 0.07 dL"
